{
  "source": "ChEMBL document CHEMBL1949512",
  "about": "“RO4383596, an orally active KDR, FGFR, and PDGFR inhibitor: synthesis and biological evaluation” (Bioorg Med Chem, 2005)",
  "key": {"[1]": {"assay": "Tmax in athymic nude mouse at 50 mg/kg, po", "type": "ADME, organism-based", "set-up": "dose 50 mg/kg, route oral", "details": "in vivo", "in_short": "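Athymic nude mice, single oral dose 50 mg/kg in 2% Klucel LF, 0.1% Tween 80 in water, 0.2 mL. Retro-orbital or terminal cardiac blood at 5, 15, 30 min and 1, 2, 4, 8, 16, 24 h; EDTA plasma by LC-MS/MS. Composite parameters; Tmax read from mean concentration–time profile.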"}, "[2]": {"assay": "Cmax in C57/BL6 mouse at 50 mg/kg, po bid for 5 days", "type": "ADME, organism-based", "set-up": "dose 50 mg/kg, route oral", "details": "in vivo", "in_short": "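Female C57/BL6 mice were dosed orally twice daily for 5 days with a suspension in 2% Klucel LF/0.1% Tween 80 in water. Six mice per dose were split into two subgroups of three, each sampled at alternate time points. Retro-orbital blood was taken at 0, 1, 4 and 8 h post-dose into EDTA, and plasma was analysed by LC-MS/MS. Parameters come from mean concentrations; AUC0–8h by linear trapezoidal rule; Cmax and Tmax as observed.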"}, "Mus musculus": {"system": "Mus musculus", "assay": "Antiangiogenic activity in C57/BL6 mouse cornea assessed as inhibition of VEGF-induced angiogenesis at 50 mg/kg, po bid for 7 days by corneal pocket assay relative to control", "type": "functional", "details": "168 h", "in_short": "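VEGF-impregnated pellets were implanted in corneas of female C57/BL6 mice aged 5–7 weeks. Oral twice-daily dosing started the same day and ran 7 days. The area of vascularization was then quantitated relative to animals given vehicle (2% Klucel LF, 0.1% Tween 80 in water).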"}},
  "data": [
    {"smiles": "COc1ccc(N2Cc3cnc(Nc4ccccc4)nc3N([C@@H]3CC[C@@H](O)C3)C2=O)cc1", "note": "(racemic)", "values": [
      {"measurement": "Tmax", "setting": "[1]", "value": 15, "unit": "min"},
      {"measurement": "Cmax", "setting": "[2]", "value": 28400, "unit": "ng/mL"},
      {"measurement": "inhibition in vivo at 50 mg/kg", "setting": "Mus musculus", "value": 91, "unit": "%"}
    ]}
  ]
}
